Results taken from publication PMC4303873 (Scientific Reports, 2015).

How the values were obtained:
mushroom tyrosinase = assay: Mushroom tyrosinase inhibition assay and IC50 determination; type: biochemical
Cell viability = type: cell-based, human; conditions: human, normal human epidermal melanocytes
Procedure, shortened: (§1)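 Normal human epidermal melanocytes grown in Medium 254 with HMGS. Confluent cells trypsinized, resuspended in Melanocyte Growth Medium M2 and seeded at 2 × 10^4 cells/well. After 24 h, exposed to test compound at 5 or 50 μM at 37°C for 72 h. […] Viability read by MTT.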

[1] = system: Normal human epidermal melanocytes; assay: Cell viability; type: cell-based; conditions: concentration ranging from 0 to 50 μM
Procedure, shortened: as §1

zebrafish embryos = assay: Zebrafish in vivo assay; conditions: for decrease of pigmentation level of zebrafish: 50 μM, 9 to 57 hpf (48 h exposure)
Procedure, shortened: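 Synchronized zebrafish embryos, three per well in 200 μl embryo medium. Test compound solutions (in 1% DMSO), 10–50 μM, added from 9 to 57 hpf (48 h exposure). […] At 57 hpf, embryos anesthetized in tricaine, mounted in 1% methyl cellulose and photographed under a stereomicroscope. Body pigmentation scored by phenotype and by image pixel measurement.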

ICR male mice = assay: Acute oral toxicity study in mice; type: in vivo
Procedure, shortened: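 ICR male mice (Crl:CD1), 24 animals randomized into 4 groups of six. Single oral gavage at 1500, 3000 or 6000 mg/kg, or vehicle (4% Tween 80 in water for injection), at 20 ml/kg adjusted to pre-dose body weight. Mortality checked twice daily and clinical signs once daily, SD3–SD14. Body weight taken SD1, SD8 and SD15. Gross necropsy of thoracic and abdominal cavities on SD15.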

[2] = system: Normal human epidermal melanocytes; assay: Melanin quantification assay in normal human melanocytes; type: cell-based; conditions: 50 μM, 72 hours
Procedure, shortened: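 Normal human epidermal melanocytes in Medium 254 with HMGS, trypsinized into M2 medium and seeded at 1 × 10^5 cells/well. After 24 h, treated for 72 h at 37°C. […] Cell pellets dissolved in 1N NaOH at 70°C for 1 h and spun at 10,000 × g for 10 min. Supernatant OD405 measured.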

Oc1ccc(CSCc2ccc(O)cc2)cc1 [T1, bis(4-hydroxybenzyl)sulfide]
Ki (mushroom tyrosinase; Dixon plot): 58 ± 6 nM
type of inhibition (mushroom tyrosinase; Dixon plot): strong competitive inhibitor
IC50 (mushroom tyrosinase; L-tyrosine substrate, dopachrome at 475 nm, triplicate): 530 nM
viability at 72 h, 5 µM (Cell viability): 99.2%
viability at 72 h, 50 µM (Cell viability): 97.2%
cytotoxicity to normal human melanocyte cells [1]: non-cytotoxic
decrease of pigmentation level of zebrafish (zebrafish embryos): about 41.4%
decrease of pigmentation relative to kojic acid (zebrafish embryos; both at 50 μM): 3 fold
adverse side effects in zebrafish (zebrafish embryos; zebrafish, in vivo): without any adverse side effects
dose with no adverse toxic effects (ICR male mice; ICR mice, single oral dose): up to 6000 mg/kg
body weight and body gain versus control mice (ICR male mice; single oral dose 1500, 3000, and 6000 mg/kg): no difference
death and clinical symptoms (ICR male mice; single oral dose 1500, 3000, and 6000 mg/kg, 14 days observation): no death and abnormal clinical symptom
gross lesions at necropsy (ICR male mice; single oral dose 1500, 3000, and 6000 mg/kg, SD15): no observable gross lesion

O=c1cc(CO)occ1O [kojic acid, reference compound]
decrease of melanin content [2]: very few or no melanin content decrease
decrease of pigmentation level of zebrafish (zebrafish embryos): 12.9%

OC[C@H]1O[C@H](Oc2ccc(O)cc2)[C@H](O)[C@@H](O)[C@@H]1O [α-arbutin]
decrease of melanin content [2]: very few or no melanin content decrease

OC[C@H]1O[C@@H](Oc2ccc(O)cc2)[C@H](O)[C@@H](O)[C@@H]1O [β-arbutin]
decrease of melanin content [2]: very few or no melanin content decrease
